Experimental data from the EternaBench riboswitch data.

Test system: MS2 coat protein
Test: apparent Kd, MS2 coat protein; higher = weaker binding; RNA-MaP array; FMN 200 µM where present
How it was run: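 Stalled E. coli RNA polymerase produced the designs on Illumina sequencing-chip clusters. SNAP-549-labelled MS2 coat protein was added from 0.7 or 1.5 nM, doubling to 3 µM, without and then with constant ligand, in 100 mM Tris-HCl pH 7.5, 80 mM KCl, 4 mM MgCl2, BSA, DTT, yeast tRNA and Tween-20. The apparent Kd is the median of filtered per-cluster fits of green signal normalised to red-channel RNA signal and control-cluster median Fmax.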

[1] = designed as: ON switch for flavin mononucleotide, no ligand
[2] = ligand present: flavin mononucleotide, designed as: ON switch for flavin mononucleotide
[3] = designed as: OFF switch for flavin mononucleotide, no ligand
[4] = ligand present: flavin mononucleotide, designed as: OFF switch for flavin mononucleotide

| Sequence | apparent Kd [1] | apparent Kd [2] | apparent Kd [3] | apparent Kd [4] |
| --- | --- | --- | --- | --- |
| CGUAGGAUCCAGAAGGCAUGAAACAUGAGGAUCACCCAUGUCAAAGACAUGAGGAUAUGGAUCCUACGAAAAGUGCGAAAGCAC | 4.1 nM | 3.15 nM | – | – |
| CGUAGGAUCCAGAAGGCAUGAAACAUGAGGAUCACCCAUGUCAAAUACAUGAGGAUAUGGAUCCUACGAAAAGUGCGAAAGCAC | 3.95 nM | 3.84 nM | – | – |
| CGUAGGAUCCAGAAGGCAUGUACAUGAGGAUCACCCAUGUCGAAAGACAUGAGGAUAUGGAUCCUACGAAAAGUGCGAAAGCAC | 56.4 nM | 6.15 nM | – | – |
| CGUAGGCCUCUCAACAUGAGGAUCACCCAUGUACGUGAAACGUAGGAUAUCACACAACUAAUGUGUGAGAAGGGCGCGCCGGAG | 126 nM | 124 nM | – | – |
| CGUAGUCCGUAGAAGGGUGACAUGAGGAUCACCCAUGUGCGAGCCGAGGGAGUCAGCGGCUCGCCACAGGAUAUACGGAGCACG | 44.5 nM | 52.9 nM | – | – |
| CGUAGUUGGUAAGGAUAUCCUACACUAUUCUGACCCGUGCAAGCUACAUGAGGAUCACCCAUGUGGGAGAAGGUGCGUCAACGU | – | – | 10.8 nM | 10.9 nM |
| CGUAUACAUGAGGAUCACCCAUGUAAGGAUAUGCUUUAUUAUUAUUAUUAUUAUUGUUGCAGAAGGUACAUUGC | – | – | 19 nM | 17.7 nM |
| CGUCCACAUGAGGAUCACCCAUGUGAGGAUAUCGAUGUCCCAGGGCGGGUGCGGGACUCGAGAAGGCACUAGGU | – | – | 32.7 nM | 93.6 nM |
| CGUCGGAGCAGAGGAUAUUACAUGAGGAUCACCCAUGUAUGAACCAAUAGCUGGAAACAGCAAUGUAAGAAGGCUGCUCCGACA | – | – | 12.8 nM | 198 nM |
| CGUGACGACAUAGGAUAUUGAUACAUGAGGAUCACCCAUGUCAACCAUUUAUCUCAAAUUGUUGACAAGAAGGAUGUGGUCACG | 263 nM | 13.6 nM | – | – |
| CGUGACGACAUAGGAUAUUGAUACAUGAGGAUCACCCAUGUCACCCAUUUAUCUCUAAGUGUUGACAAGAAGGAUGUGGUCACG | 10.1 nM | 9.33 nM | – | – |
| CGUGCAAAUGUAGGAUAUGGUUAUCUAUGUCUAGUUACUAGACAUAGAUAACCAGAAGGACAUGAGGAUCACCCAUGUAGCACG | – | – | 6.7 nM | 21.6 nM |
| CGUGCUUAUGUAGGAUAUGGUUAUCUAUGUCUAGUUACUAGACAUAGAUAACCAGAAGGACAUGAGGAUCACCCAUGUAGCACG | – | – | 14.6 nM | 25.8 nM |
| CGUGUUCCACAGAAGGCAUGGGACACAUGAGGAUCACCCAUGUCACUGAUGAGGAUAUGUAAAAGGAGCGAGGUGCAAGAAUAG | 158 nM | 23.7 nM | – | – |
| CGUUAAUAUCGAGGAUAUGUCUAGACACAUGAGGAUCACCCAUGUAUGUGUAUAGAAGGCGAUAUUAACAGCAUGUUACAUGCU | 41 nM | 16.7 nM | – | – |
| CGUUCUAGAGGAUAUACAGCUUAUGUACGGCGAUCUGGACAACAUGAGGAUCACCCAUGUAGAAGGCUAAGCAC | – | – | 36.4 nM | 69 nM |
| CUAAUGUGAGGAUAUGGUGUUGAUCGCAGGAAGGAGAUGCUCCAGAAGGCACAUGAGGAUCACCCAUGUAGUGA | – | – | 70.5 nM | 36.7 nM |
| CUACCUUAUGAGAAGGCGGUCAUGAAACAUGAUCGAGGAUAUCAUGUAAACAUGAGGAUCACCCAUGUAUGGGUAUUAUGGUAA | 226 nM | 28.8 nM | – | – |
| CUAGCGUAUGUAGGAUAUCGGACUGUUUCAGUCUGAGAAGGACAUGAGGAUCACCCAUGUAUAGCUACGUGAGUAGCUCGCUAG | – | – | 20.4 nM | 32.4 nM |
| CUAGUACAUGAGGAUCACCCAUGUCAGGAUAUUGGAUAUGACAUGGAAAACAUGUUAACAAGAAGGGACUAUAG | – | – | 245 nM | 209 nM |
| CUAGUAUAUCAGGAUAUGAUUUUGUGUAGUUGGUCAGAAGGGAUGACAUGAGGAUCACCCAUGUUAAGGAGUGA | – | – | 122 nM | 146 nM |

| Sequence | apparent Kd [1] | apparent Kd [2] | apparent Kd [3] | apparent Kd [4] |
| --- | --- | --- | --- | --- |
| CUAUAUAAUGCCUCAUGUACAUGAGGAUCACCCAUGUUAACUUAGGAUAUAUUUAUAUUGAUAGAGUAGAAGGAAGUACUAUUU | – | – | 14.2 nM | 12.9 nM |
| CUAUCUUAUGAGAAGGCGAUCAUGAAACAUGAUCGAGGAUAUCAUGUAAACAUGAGGAUCACCCAUGUAUGGGUAUUAUGGUAG | 175 nM | 57.1 nM | – | – |
| CUAUGAAGAAUAGGAUAUUCGAUCAUGAGGAUAGAAGAAGGGUUACAUGAGGAUCACCCAUGUAUGCACAUGAGGAUCCCUUAG | – | – | 167 nM | 195 nM |
| CUAUUUUUACAGAAGGUUUAAUACUAUGUAUGAGAAGGAUAUGUAACAUGAGGAUCACCCAUGUUUUAUUUAUAUGAGGUUCGU | – | – | 13.4 nM | 11.4 nM |
| CUCAGCAAGGAAGGAUAUGGGUUUUCGCACAUGAGGAUCACCCAUGUCGCAGUCCCUACGGGAUCCCAGAAGGUCUAUGCGUGG | 260 nM | 16.3 nM | – | – |
| CUCAGCUCGUCAGGAUAUACGUCACUGCUUCGGCAGUGUGGUAAGAUCACAUGAGGAUCACCCAUGUAGAAGGGACGAGCUGAG | – | – | 11.5 nM | 245 nM |
| CUCAUGUGAGGAUAUCAGUAGUAAAAAAAUAAAAUUACUACUGAGAAGGCACAUGAGGAUCACCCAUGUGUCUU | – | – | 16.3 nM | 31.7 nM |
| CUCAUGUGAGGAUAUGUGAUCAACCUUCUAUAUAGAUGAUUACAGAAGGCACAUGAGGAUCACCCAUGUAGAUC | – | – | 23.4 nM | 18.3 nM |
| CUCAUGUGAGGAUAUGUGAUCAACCUUCUGUAUAGAUGAUUACAGAAGGCACAUGAGGAUCACCCAUGUAGAUC | – | – | 106 nM | 125 nM |
| CUCAUGUUAGGAUAUGCGCUCAACGUAGUGGUCGAGCUCUAGCAGAAGGAACAUGAGGAUCACCCAUGUUUGCA | – | – | 58.1 nM | 26.8 nM |
| CUCCCAUGUGUAGGAUAUAGAAAACCGAAAUGGCUAGAAGGACACAUGAGGAUCACCCAUGUAACCUUAACUUAGUGUACCGGG | – | – | 53.3 nM | 124 nM |
| CUCUGCCGGCAGGAUAUUAGGUUACGAUGACGUUGAGAAGGGCUGACAUGAGGAUCACCCAUGUAGGGCUCCAU | – | – | 18.8 nM | 24.5 nM |
| CUCUUACAUGAGGAUCACCCAUGUGAGGAUAUAGCGGCCUGAUGAGGGAUCAACAUCGCUAGAAGGUACUUGGG | – | – | 101 nM | 106 nM |
| CUCUUAGCAGGAUAUACAUUAUCCCAGUCAUGGUCGGCGACACAUGAGGAUCACCCAUGUAGAAGGGCUAUGAG | – | – | 23.4 nM | 52.8 nM |
| CUCUUGUGAGGAUAUCAGUAGUAAAAAAAUAAAAUUACUACUGAGAAGGCACAUGAGGAUCACCCAUGUGUCUU | – | – | 14 nM | 13.1 nM |
| CUCUUUUAAGGAUAUACAUGAGGAUCACCCAUGUGCAUAGGUAUGUCCGGGUCCUGGAGUAGAAGGUGGGACGG | – | – | 70.3 nM | 58.4 nM |
| CUGAAGUCAGGAUAUCGUUAAUUUAGUUGUUUGUAUUAGUUCGAGAAGGGACAUGAGGAUCACCCAUGUAAGUU | – | – | 33.6 nM | 51.3 nM |
| CUGAGCCUAGGAUAUACUGGCUGUAAGCUUGAUGCCUGCACACAUGAGGAUCACCCAUGUAGAAGGAGGCCAGG | – | – | 17.2 nM | 21.1 nM |
| CUGAUGUUAGGAUAUCAGGCGCCCGCCACUGGCAAAGCGCAUGAGAAGGGACAUGAGGAUCACCCAUGUAGUAA | – | – | 28.2 nM | 47.6 nM |
| CUGAUGUUAGGAUAUCAGGUUGCGCGCGAAGGCGCGCGGCAUGAGAAGGAACAUGAGGAUCACCCAUGUGACGA | – | – | 39.7 nM | 148 nM |
| CUGAUGUUAGGAUAUCAGGUUGUGCGCGAAGGCGGGCGGCAUGAGAAGGAACAUGAGGAUCACCCAUGUGACGA | – | – | 29.4 nM | 85 nM |
